Experimental data of several laboratories.
Compare with care: the assays were run in different laboratories. Values after ≈ are worked out from the molar mass of the structure shown.

Compound	organism	assay	system	setting	measurement	value
CCOC(=O)C1=C(CN2CCN(Cc3cccc(B(O)O)c3)CC2)NC(c2nccs2)=NC1c1ccc(F)cc1Br (stereo not drawn)	Hepatitis B virus	viral replication, inhibitor, qPCR	HepDES19	72 h	EC50	1.27 µM
Cc1ccc(COc2ccc(C3Oc4ccccc4C=C3[N+](=O)[O-])cc2)cc1 (stereo not drawn)	Leishmania tropica	parasite growth	THP-1	72 h, intracellular, amastigote	IC50	150 µg/mL
Cc1ccc(N=Nc2c(N)nn3c(-c4ccc(Cl)cc4Cl)cc(-c4ccc(OCc5ccccc5)cc4)nc23)cc1	Saccharomyces cerevisiae	microbial growth, broth dilution	ATCC9763	–	MIC	31.3 µg/mL (≈ 54 µM)
COc1ccc(C=NNC(=S)Nc2cccnc2)cc1OC	Leishmania tropica	parasite growth, MTT	–	72 h, promastigote	IC50	> 1000 µM
O=[N+]([O-])C1=Cc2ccccc2OC1c1cccc(Br)c1 (stereo not drawn)	Leishmania tropica	parasite growth	THP-1	72 h, intracellular, amastigote	IC50	171 µg/mL
CCOC(=O)C1=C(CN2CCC(C(=O)Nc3ccc(B(O)O)cc3)C2)NC(c2nccs2)=NC1c1ccc(F)cc1Br (stereo not drawn)	Hepatitis B virus	viral replication, inhibitor, qPCR	HepDES19	72 h	EC50	0.5 µM
CNC(=S)NN=Cc1ccc(Br)cc1	Leishmania tropica	parasite growth, MTT	–	72 h, promastigote	IC50	92.3 µM
COc1ccc(N=Nc2c(N)nn3c(-c4ccc(Cl)cc4Cl)cc(-c4ccc(OCc5ccccc5)cc4)nc23)cc1	Saccharomyces cerevisiae	microbial growth, broth dilution	ATCC9763	–	MIC	125 µg/mL (≈ 210 µM)
CCOC(=O)C1=C(CN2CCC[C@H]2C(=O)Nc2ccc(B(O)O)cc2)NC(c2nccs2)=N[C@@H]1c1ccc(F)cc1Br	Hepatitis B virus	viral replication, inhibitor, qPCR	HepDES19	72 h	EC50	33.3 µM
Cc1ccc(-c2cc(-c3ccc(OCc4ccccc4)cc3)nc3c(N=Nc4ccc(F)cc4)c(N)nn23)cc1	Saccharomyces cerevisiae	microbial growth, broth dilution	ATCC9763	–	MIC	62.5 µg/mL (≈ 118 µM)
O=[N+]([O-])C1=Cc2ccccc2OC1c1ccccc1Cl (stereo not drawn)	Leishmania tropica	parasite growth	THP-1	72 h, intracellular, amastigote	IC50	164 µg/mL
COc1ccc(N=Nc2c(N)nn3c(-c4ccc(C)cc4)cc(-c4ccc(OCc5ccccc5)cc4)nc23)cc1	Saccharomyces cerevisiae	microbial killing, broth dilution	ATCC9763	–	MFC	125 µg/mL (≈ 231 µM)
O=[N+]([O-])C1=Cc2ccccc2OC1c1cccc(OCc2ccc(Cl)cc2)c1 (stereo not drawn)	Leishmania tropica	parasite growth	THP-1	72 h, intracellular, amastigote	IC50	149 µg/mL
CCCCN1CN(CC(=O)O)CSC1=S	Leishmania tropica	parasite growth, MTT	–	48 h, promastigote	IC50	94.1 µM
Cc1ccc(N=Nc2c(N)nn3c(-c4ccc(C)cc4)cc(-c4ccc(OCc5ccccc5)cc4)nc23)cc1	Saccharomyces cerevisiae	microbial growth, broth dilution	ATCC9763	–	MIC	62.5 µg/mL (≈ 119 µM)
C[C@@H]1[C@H](O)[C@@H](C)/C=C/C=C/C=C/C=C/C=C/C=C/C=C/[C@H](O[C@@H]2O[C@H](C)[C@@H](O)[C@H](N)[C@@H]2O)C[C@@H]2O[C@](O)(C[C@@H](O)C[C@@H](O)[C@H](O)CC[C@@H](O)C[C@@H](O)CC(=O)O[C@H]1C)C[C@H](O)[C@H]2C(=O)O	Saccharomyces cerevisiae	microbial growth, broth dilution	BY4741	48 h	MIC	0.25 µg/mL (≈ 0.271 µM)
CNC(=S)NN=Cc1ccc(C)cc1	Leishmania tropica	parasite growth	J774.A1	72 h, intracellular, amastigote	IC50	452 µM

Compound	organism	assay	system	setting	measurement	value
CCOC(=O)C1=C(CN2CCCC2C(=O)Nc2cccc(B(O)O)c2)NC(c2nccs2)=NC1c1ccc(F)cc1Br (stereo not drawn)	Hepatitis B virus	viral replication, inhibitor, qPCR	HepDES19	72 h	EC50	0.47 µM
CNC(=S)NN=Cc1ccc(OC)c(OC)c1	Leishmania tropica	parasite growth	J774.A1	72 h, intracellular, amastigote	IC50	454 µM
CC(=O)N1CCN(c2ccc(OCC3COC(Cn4ccnc4)(c4ccc(Cl)cc4Cl)O3)cc2)CC1 (stereo not drawn)	Saccharomyces cerevisiae	microbial growth, broth dilution	ATCC9763	–	MIC	1.95 µg/mL (≈ 3.67 µM)
O=[N+]([O-])C1=Cc2ccccc2OC1c1ccc(OCc2ccc(Cl)cc2)cc1 (stereo not drawn)	Leishmania tropica	parasite growth	THP-1	72 h, intracellular, amastigote	IC50	142 µg/mL
S=C(NN=Cc1ccc(Br)cc1)Nc1cccnc1	Leishmania tropica	parasite growth	J774.A1	72 h, intracellular, amastigote	IC50	475 µM
COc1ccc(N=Nc2c(N)nn3c(-c4ccco4)cc(-c4ccc(OCc5ccccc5)cc4)nc23)cc1	Saccharomyces cerevisiae	microbial killing, broth dilution	ATCC9763	–	MFC	125 µg/mL (≈ 242 µM)
CCOC(=O)C1=C(CN2CCC(C(=O)Nc3cccc(B4OC(C)(C)C(C)(C)O4)c3)C2)NC(c2nccs2)=NC1c1ccc(F)cc1Br (stereo not drawn)	Hepatitis B virus	viral replication, inhibitor, qPCR	HepDES19	72 h	EC50	0.87 µM
COc1ccc(C2Oc3ccccc3C=C2[N+](=O)[O-])cc1 (stereo not drawn)	Leishmania tropica	parasite growth	THP-1	72 h, intracellular, amastigote	IC50	150 µg/mL
OC(Cn1cncn1)(Cn1cncn1)c1ccc(F)cc1F	Saccharomyces cerevisiae	microbial growth, broth dilution	BY4741	48 h	MIC	4 µg/mL (≈ 13.1 µM)
C[C@@H]1[C@H](O)[C@@H](C)/C=C/C=C/C=C/C=C/C=C/C=C/C=C/[C@H](O[C@@H]2O[C@H](C)[C@@H](O)[C@H](N)[C@@H]2O)C[C@@H]2O[C@](O)(C[C@@H](O)C[C@@H](O)[C@H](O)CC[C@@H](O)C[C@@H](O)CC(=O)O[C@H]1C)C[C@H](O)[C@H]2C(=O)O	Leishmania tropica	parasite growth	J774.A1	72 h, intracellular, amastigote	IC50	27.9 µM
Nc1nn2c(-c3ccco3)cc(-c3ccc(OCc4ccccc4)cc3)nc2c1N=Nc1ccc(F)cc1	Saccharomyces cerevisiae	microbial killing, broth dilution	ATCC9763	–	MFC	62.5 µg/mL (≈ 124 µM)
O=[N+]([O-])C1=Cc2ccccc2OC1c1ccccc1OCc1ccccc1Cl (stereo not drawn)	Leishmania tropica	parasite growth	THP-1	72 h, intracellular, amastigote	IC50	171 µg/mL
CCOC(=O)C1=C(CN2CCN(Cc3ccccc3B(O)O)CC2)NC(c2nccs2)=NC1c1ccc(F)cc1Br (stereo not drawn)	Hepatitis B virus	viral replication, inhibitor, qPCR	HepDES19	72 h	EC50	1.47 µM
COc1ccc(C=NNC(=S)Nc2cccnc2)cc1	Leishmania tropica	parasite growth, MTT	–	72 h, promastigote	IC50	642 µM
CCOC(=O)C1=C(CN2CCCC2C(=O)Nc2cccc(B3OC(C)(C)C(C)(C)O3)c2)NC(c2nccs2)=NC1c1ccc(F)cc1Br (stereo not drawn)	Hepatitis B virus	viral replication, inhibitor, qPCR	HepDES19	72 h	EC50	0.37 µM
Fc1ccc(C=NNC(=S)Nc2cccnc2)cc1	Leishmania tropica	parasite growth	J774.A1	72 h, intracellular, amastigote	IC50	201 µM
